Only some compounds are listed: those with a hit (about 1.4% of all), similar ones and a draw of the others.
Diaph act CS = counter-screen for diaphorase-based assays: diaphorase activators and chemical reducers. Diaphorase/resazurin coupled assay, resorufin fluorescence, 16 min; stronger effect = higher value; 1 = vehicle wells, 0 = NADH-free wells. activation factor at 20 µM. hit rate 0.005% among 190,000;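 active = diaphorase activity raised at least twofold by the compound at 20 µM; inactive = activation factor below 2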
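Measured by – red resorufin fluorescence at 544/590 nm excitation/emission · Test system – Clostridium kluyveri diaphorase, purified enzyme · Incubation – reaction time 16 min, room temperature · Buffer or medium – 50 mM HEPES pH 7.4 with 4.542 mM MgCl2, 0.005% Tween 20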
PMI activator = phosphomannose isomerase (human) activation; purified human PMI, coupled resazurin fluorescence, 20 min; stronger effect = higher value; 1 = vehicle control, 0 substrate-free wells; activation factor at 20 µM; AID 1214; hit rate 0.005% among 190,000;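 active = activation factor of 2 or more at 20 µM, relative to plate controls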
p47phox inh = p47phox (human) inhibition; p47phox/p22phox peptide binding, fluorescence polarization, 2 h; inhibition, % at 24.7 µM; hit rate 0.53% among 220,000; AID 1274;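 active = inhibition above about 30%, limit read from the data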;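 also: 0% = p47phox with labelled peptide and 100% = labelled peptide alone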
Target sequence (P14598 whole entry, looked up): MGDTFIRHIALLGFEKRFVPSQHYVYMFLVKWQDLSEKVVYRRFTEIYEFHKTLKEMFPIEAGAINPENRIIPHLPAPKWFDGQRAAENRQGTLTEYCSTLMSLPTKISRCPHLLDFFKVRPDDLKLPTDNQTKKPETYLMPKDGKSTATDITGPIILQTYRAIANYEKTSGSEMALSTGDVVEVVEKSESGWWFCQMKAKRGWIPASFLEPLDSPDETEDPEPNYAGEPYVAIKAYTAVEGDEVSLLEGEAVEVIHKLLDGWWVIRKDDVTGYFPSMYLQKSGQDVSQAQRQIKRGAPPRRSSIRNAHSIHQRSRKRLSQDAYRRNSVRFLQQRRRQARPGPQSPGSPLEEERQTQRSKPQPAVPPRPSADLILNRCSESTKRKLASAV
Avidin fluor = compound fluoresces at 488/530 nm on avidin beads | AID 1775 | compound fluorescence 488/530 nm, flow cytometry; stronger effect = higher value | fluorescence (KMESF) at 10 µM | hit rate 0.38% among 220,000; in the data active = fluorescence above about 47
PMI act hi M6P = increases human PMI activity with near-saturating mannose 6-phosphate. P34949. activation factor at 20 µM. coupled PMI enzyme assay, resazurin fluorescence, 20 min; stronger effect = higher value; 1 = untreated enzyme, 0 = substrate-free blank. hit rate 0.34% among 190,000;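 active = activation factor of 2 or more at 20 µM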
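test system = human PMI in coupled enzyme assay | medium = HEPES-buffered pH 7.4 with magnesium and detergent | also added = 1.0 mM mannose-6-phosphate substrate with 0.22 mM NADP+ | compound = 20 µM single dose | times = 20 min incubation at room temperature | measured by = resorufin fluorescence (Ex 544/Em 590 nm) from resazurin via diaphorase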
GSH bead fluor = compound fluoresces at 488/530 nm on GSH beads; GSH beads flow cytometry, compound fluorescence 488/530 nm; stronger effect = higher value; fluorescence (KMESF) at 10 µM; hit rate 0.25% among 190,000; AID 1776; in the data active = fluorescence above about 89;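 also: glutathione beads carrying GST-tagged Bcl family fusion proteins plus one bare bead set; values are compound well signal with DMSO vehicle wells as background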
The depositor's hits bear a star.

`CC(=O)c1ccc2noc(-c3ccc(C)cc3)c2c1` gave Diaph act CS 1, PMI activator 1.9, p47phox inh -10, Avidin fluor 8, PMI act hi M6P 2* and GSH bead fluor 70.
Screening O=C(CNC(=O)c1ccccc1F)OCc1nc2ccccc2s1 returned Diaph act CS 0.9, PMI activator 1, p47phox inh -10, Avidin fluor 11, PMI act hi M6P 1 and GSH bead fluor 17.
Screening CN(C)c1ccc(/C=C2\SC(=S)N(Nc3ncc(C(F)(F)F)cc3Cl)C2=O)cc1 returned Diaph act CS 1, PMI activator 1.1, p47phox inh 22, Avidin fluor 56*, PMI act hi M6P 1.1 and GSH bead fluor 45.
For CS(=O)(=O)N(CC(=O)N/N=C/c1cc([N+](=O)[O-])ccc1Cl)c1ccccc1 the results were Diaph act CS 0.9, PMI activator 1, p47phox inh -5, Avidin fluor 12, PMI act hi M6P 1 and GSH bead fluor 24.
`O=C(NCC1CCCO1)c1cccnc1Nc1ccccc1F` (centres undefined) gave Diaph act CS 0.9, PMI activator 1, p47phox inh -9, Avidin fluor 52*, PMI act hi M6P 1 and GSH bead fluor 15.
For O=c1cc(CN2CCc3ccccc32)nc2sccn12 the results were Diaph act CS 0.8, PMI activator 1.5, p47phox inh 2, Avidin fluor 4, PMI act hi M6P 1.8 and GSH bead fluor 35.
CCCn1nnc(NC(=O)c2cccc(OCC(C)C)c2)n1 was read as Diaph act CS 0.8, PMI activator 0.9, p47phox inh -7, Avidin fluor 7, PMI act hi M6P 0.9 and GSH bead fluor 264*.
Screening COC(=O)c1cc(NC(=O)c2ccccc2)c(=O)oc1/C=C/Nc1ccc(Oc2ccccc2)cc1 returned Diaph act CS 1, PMI activator 1.1, p47phox inh -232, Avidin fluor 80*, PMI act hi M6P 1 and GSH bead fluor 161*.
For CCOc1ccc(-n2cc(C(=O)Nc3cccc(Cl)c3)c3cc(OC)c(OC)cc3c2=O)cc1 the results were Diaph act CS 0.6, PMI activator 0.8, p47phox inh -2, Avidin fluor 33, PMI act hi M6P 1 and GSH bead fluor 27.
NS(=O)(=O)c1cccc(NC(=O)CSc2nnc(-c3ccccc3F)n2C2CC2)c1 was read as p47phox inh -3 and Avidin fluor 6.
CC1(C)CC(=O)C=C(Nc2ccc(F)cc2F)C1 was read as Diaph act CS 1.1, PMI activator 1, p47phox inh -14, Avidin fluor 18, PMI act hi M6P 1.1 and GSH bead fluor 11.
CCOC(=O)c1ccc(NC(=O)Nc2ccc3c4c(cccc24)C(=O)N3CC)cc1 was read as Diaph act CS 0.8, PMI activator 0.8, p47phox inh 3, Avidin fluor 10, PMI act hi M6P 0.5 and GSH bead fluor 5.
Screening C=CCn1c(=N)c(C#N)cc2c(=O)n3ccccc3nc21 returned Diaph act CS 0.9, PMI activator 1, p47phox inh 22, Avidin fluor 7, PMI act hi M6P 1.1 and GSH bead fluor 104*.
O=C(COc1ccccc1[N+](=O)[O-])Nc1ccc(NC(=O)c2cc3ccccc3o2)cc1 was read as Diaph act CS 1.1, PMI activator 1, p47phox inh 32*, Avidin fluor 8, PMI act hi M6P 1 and GSH bead fluor 10.
For O=c1cc(CN2CCC3(CC2)OCCO3)c2c(ccc3ccccc32)o1 the results were Diaph act CS 0.9, PMI activator 0.8, p47phox inh 13, Avidin fluor 10, PMI act hi M6P 0.9 and GSH bead fluor 8.
O=C(CN1C(=O)c2ccccc2C1=O)OCC(=O)N1CCc2ccccc2C1 was read as Diaph act CS 0.9, PMI activator 1.1, p47phox inh -13, Avidin fluor 8, PMI act hi M6P 1 and GSH bead fluor 268*.
`Cc1ccc2nc(C)c3c(c2c1)SCC3` gave p47phox inh -2 and Avidin fluor 102*.
For CC(C)(CC(=O)O)CC(=O)NCc1c(Cl)cccc1Sc1ccc(Cl)cc1 the results were p47phox inh -9 and Avidin fluor 5.
For CCN(CC)c1ccc(C=C2C(=O)OC3(CCCCC3)OC2=O)cc1 the results were Diaph act CS 1.1, PMI activator 1.2, p47phox inh -75, Avidin fluor 10, PMI act hi M6P 1.2 and GSH bead fluor 26.
For COc1ccc(Oc2nccc(OC)c2C#N)cc1 the results were Diaph act CS 0.8, PMI activator 0.9, p47phox inh -3, Avidin fluor 19, PMI act hi M6P 0.8 and GSH bead fluor 21.
Screening O=C(NNc1ccc([N+](=O)[O-])cc1)c1ccccc1Cl returned Diaph act CS 1, PMI activator 1.1, p47phox inh -5, Avidin fluor 9, PMI act hi M6P 1 and GSH bead fluor 13.
For O=C(NCc1ccco1)c1ccc2snnc2c1 the results were Diaph act CS 1, PMI activator 1.2, p47phox inh -6, Avidin fluor 187*, PMI act hi M6P 1.1 and GSH bead fluor 30.
Screening O=C(CN1CCN(c2ccccn2)CC1)Nc1ccc(OCc2ccccc2)cc1 returned Diaph act CS 0.9, PMI activator 1, p47phox inh -11, Avidin fluor 63*, PMI act hi M6P 1 and GSH bead fluor 21.
For CC(=O)CSc1nc2cc3c(cc2cc1C#N)OCCO3 the results were Diaph act CS 0.9, PMI activator 1.5, p47phox inh -19, Avidin fluor 8, PMI act hi M6P 2* and GSH bead fluor 18.
For Cc1ccc(Nc2nc(N)nc(CSC(=S)N3CCOCC3)n2)cc1 the results were Diaph act CS 0.8, PMI activator 1, p47phox inh -6, Avidin fluor 7, PMI act hi M6P 1 and GSH bead fluor 21.
`COc1ccc(N2CCN(C(=O)COc3ccc4ccccc4c3)CC2)cc1` gave Diaph act CS 0.9, PMI activator 0.9, p47phox inh -10, Avidin fluor 53*, PMI act hi M6P 0.9 and GSH bead fluor 17.
`CC(C)(C)C(=O)Cn1nc(Cl)nc1Cl` gave Diaph act CS 1.1, PMI activator 1.2, p47phox inh -5, Avidin fluor 20, PMI act hi M6P 1.1 and GSH bead fluor 11.
For CC[n+]1ccc(/C=C/c2ccc(N(C)C)cc2)c2ccccc21 the results were Diaph act CS 0.8, PMI activator 1, p47phox inh -30, Avidin fluor 9, PMI act hi M6P 1 and GSH bead fluor 9.
